UCH37 DUB inh = inhibitors of human UCH37 deubiquitinase, primary screen, biochemical, Ub-AMC cleavage, fluorescence | purified proteasome/UCH37 | Ubiquitin carboxyl-terminal hydrolase isozyme L5 (Homo sapiens), Q9Y5K5 | actives 0.33% (n = 330,000) | inhibition, % (test concentration not listed);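 active = mean inhibition over replicate wells above about 20%, limit read from the data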;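 note: 0% = compound-free wells with enzyme and 100% = wells lacking proteasome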
Target sequence (Q9Y5K5 whole entry, looked up): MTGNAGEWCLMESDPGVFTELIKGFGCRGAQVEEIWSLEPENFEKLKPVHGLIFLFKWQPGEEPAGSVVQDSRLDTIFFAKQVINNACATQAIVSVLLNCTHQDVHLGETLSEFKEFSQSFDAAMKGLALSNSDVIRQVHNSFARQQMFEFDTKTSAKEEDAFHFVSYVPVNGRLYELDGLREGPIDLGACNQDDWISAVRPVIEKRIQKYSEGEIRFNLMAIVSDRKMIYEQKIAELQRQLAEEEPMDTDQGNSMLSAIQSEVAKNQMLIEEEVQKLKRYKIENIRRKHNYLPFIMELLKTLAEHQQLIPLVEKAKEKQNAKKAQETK
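Material: Human UCH37 enzyme supplied as purified proteasome complex | Schedule: 30 min preincubation with enzyme, 25 min cleavage at room temperature | Detection: AMC fluorescence 355/460 nm | Measure: % inhibition of Ub-AMC cleavage fluorescence | Controls: Wells without proteasome as full block, compound-free enzyme plus substrate as uninhibited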
UPR XBP1 act = activators of adaptive XBP1 UPR arm, primary screen, cell-based, CHO-XBP1 luciferase reporter, luminescence, uHTS; IRE1-XBP1 UPR activation; percent of tunicamycin response, DMSO as zero; activation, % at 20 µM; actives 0.33% (n = 330,000);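 active = versus positive control, 20 µM dose yields 30% or more activation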;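 note: 100% = tunicamycin at 10 µg/mL and 0% = DMSO only wells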
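Test system: CHO-XBP1 luciferase reporter cells | Buffer or medium: Serum-containing F12 medium, 10% FBS | Schedule: 6 h compound exposure at 37 °C, 5% CO2 | Detection: Steady-Glo luciferase glow luminescence, 10 min after reagent addition | Read-out basis: Activation, % of tunicamycin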
UPR CHOP act = activators of apoptotic CHOP UPR arm, primary screen, cell-based, CHO-CHOP luciferase reporter, luminescence, uHTS | UPR activation; percent of tunicamycin response over DMSO baseline | activation, % at 10 µM | actives 0.34% (n = 330,000) | AID 449763, 2010;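 active = at 10 µM dose, activation of 40% or more, normalized to positive control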;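 note: 100% = tunicamycin at 10 µg/mL and 0% = DMSO alone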
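Test system: CHO-CHOP cells, stable luciferase reporter of PERK-eIF2a-CHOP signalling | Quantity: 500 CHO-CHOP cells per well | Buffer or medium: F12 plus 10% serum | Compound dosing: 10 µM single point, 0.5% DMSO | Schedule: 6 h compound treatment, 37 °C | Signal: Luciferase luminescence | Control set: Tunicamycin high control, DMSO low control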
Fh CTSL1 inh = Fasciola hepatica cathepsin L1 inhibitors, primary screen, counter-screen for PFM18AAP inhibitor project, biochemical, QFRET, fluorogenic peptide substrate; inhibition, % at 5.96 µM; recombinant F. hepatica cathepsin L1, Z-Leu-Arg-MCA fluorescence; actives 0.49% (n = 300,000);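 active = inhibition above the mean of all tested compounds plus 3 SD, set per screening campaign, cut at about 17% in these data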;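 note: 0% = plate median of test compound wells and 100% = 1 µM Z-Phe-Ala-diazomethylketone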
CHOP inhibitor = inhibitors of CHOP promoter induction, primary screen, cell-based, unfolded protein response, luciferase reporter; CHO-K1 CHOP-promoter luciferase, tunicamycin-induced, 15-18 h; inhibition, % at 10 µM; actives 3.8% (n = 220,000); AID 2732, 2010;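 active = compounds that reduced the stress-induced luciferase reporter signal by more than about 70% of percent inhibition, limit read from the data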;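 note: 0% = tunicamycin plus vehicle and 100% = wells without tunicamycin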
The depositor's hits bear a star; i = inactive; · = not tested or not shown. The full list was thinned out, with hits kept by preference.

SMILES	UCH37 DUB inh	UPR XBP1 act	UPR CHOP act	Fh CTSL1 inh	CHOP inhibitor
Cc1ccc(C2NC(c3ccc(C)cc3)C(C)C(=NO)C2C)cc1 (stereo unspecified)	3.2	-2.5	1.8	5.6	84.4*
NC(=O)c1c(-c2ccc(Cl)cc2Cl)csc1NC(=O)Cc1ccccc1	-3.2	·	·	8.5	73.0*
COc1ccccc1N1CCN(C(=O)c2ccc3c(=O)n(Cc4ccco4)c(=S)[nH]c3c2)CC1	2.7	-1.8	3.1	2.1	18.0
COc1ccc(CCNC(=O)Oc2ccccc2)cc1OC	3.2	-2.4	-2.5	17.7*	·
COc1cccc(C(=O)Nc2cccc3ccccc23)c1	2.1	-4.5	1.6	·	·
COc1ccc(C(=O)c2cn[nH]c2-c2ccc(C)cc2O)cc1	1.9	2.6	0.1	4.8	·
COc1ccc(/C=N/NC(=O)c2nn(-c3ccc(Cl)cc3)c(=O)c3c(N)scc23)cc1	·	-0.2	3.0	8.8	9.6
O=C(NN=CCCc1ccccc1)c1ccc(CN2c3cccc4cccc(c34)S2(=O)=O)cc1	-111.1	·	·	·	·
Cc1ccc(C=Nn2c(C)n[nH]c2=S)o1	7.9	·	·	·	·
CSc1nnc2n(-c3ccc(C)cc3)c(=O)c3c4c(sc3n12)COC(C(C)C)C4 (stereo unspecified)	5.7	5.6	3.0	-3.1	80.9*
COc1cc(C(c2c(C)[nH][nH]c2=O)c2c(C)[nH][nH]c2=O)ccc1OCc1ccc([N+](=O)[O-])cc1	5.3	2.6	5.8	2.6	-38.1
CC(C)c1ccc(OCc2nc(-c3ccccn3)no2)c(Br)c1	2.6	-1.8	0.5	-0.6	70.6*
Cc1ccc(S(=O)(=O)Nc2ccc(-c3nc4ccc(C)cc4s3)cc2)cc1	-121.0	-0.6	5.6	3.3	87.1*
Cc1c(CCC(C)C)c(=O)n2c([nH]c3ccccc32)c1C#N	-304.2	2.2	-0.4	-2.8	95.8*
COc1cccc(-c2nc(CS(=O)(=O)CC(=O)NCCCN3CC(C)CC(C)C3)c(C)o2)c1 (stereo unspecified)	2.8	4.3	-1.2	19.4*	·
FC(F)(F)c1cc(-c2ccccc2)nc(NCc2cccnc2)n1	-15.4	-1.9	0.9	4.8	85.1*
CC(=NOC(=O)C1CC1)C1CC1c1ccc(F)cc1 (stereo unspecified)	0.8	·	·	·	·
COc1ccc(C(C)=NN2CCCCC2)c(O)c1	2.7	·	·	·	·
C=CCn1c(SCC(=O)Nc2cc(C)on2)nc2sc3c(c2c1=O)CCCC3	0.1	-0.9	-1.5	0.3	34.4
O=C(NN=Cc1cccs1)C(O)c1ccccc1 (stereo unspecified)	3.9	·	·	·	·
CCC(=O)Nc1ccc(C(=O)NN=Cc2cc(Br)c(OC)cc2OC)cc1	-0.4	·	·	·	·
Fc1ccc(-c2nnc3ccc(N4CCCC4)nn23)cc1	·	5.1	-0.2	-2.8	-8.8
COc1ccccc1NC(=O)Cn1c(=O)n(-c2ccccc2)c(=O)c2oc3ccccc3c21	-2.0	-3.2	2.8	-0.2	81.0*
C#CCOCCOCCOCCNc1nc(N2CCN(C(=O)[C@H]([C@@H](C)CC)n3cc([C@@H](N)CC(C)C)nn3)CC2)nc(N2CCN(C(=O)[C@H](Cc3cc4ccccc4[nH]3)n3cc([C@@H](N)Cc4ccc(O)cc4)nn3)CC2)n1	0.4	-2.2	-0.5	10.9	-2.7
O=[N+]([O-])c1ccccc1-c1ccc(/C=N/n2cnnc2)o1	·	2.5	0.3	4.6	17.1
SMILES	UCH37 DUB inh	UPR XBP1 act	UPR CHOP act	Fh CTSL1 inh	CHOP inhibitor
CC(C)Cn1c(SC(C)C(=O)Nc2ccc3c(c2)OCCO3)nc2ccccc2c1=O (stereo unspecified)	1.8	·	·	·	76.3*
O=C(NN=Cc1ccc(Cl)cc1Cl)C(=O)NC1CC1	1.8	·	·	·	·
O=C(NN=Cc1c[nH]c2ccccc12)c1cccc([N+](=O)[O-])c1	10.4	·	·	·	·
COc1ccc(C(=O)Nc2ccccc2C(=O)NC(C(=O)NCc2ccco2)C(C)C)cc1 (stereo unspecified)	-8.0	-2.9	1.0	48.4*	20.6
CCCCc1nc(N)c(C#N)c(-c2ccco2)c1CCC	-64.1	0.7	0.0	2.2	76.6*
C/C(C=NNC(=O)c1cc(C)oc1C)=C/c1ccccc1	5.3	·	·	·	·
C=CCNC(=S)N/N=C/c1ccc(OCc2ccccc2Cl)cc1	·	-3.7	0.1	-1.7	92.3*
CC1(C)CC(CC(=O)Nc2ccc([N+](=O)[O-])cc2)C(=O)O1 (stereo unspecified)	6.6	1.2	-2.3	0.3	12.2
CCCNC(=O)COC(=O)c1ccccc1OCC(=O)Nc1ccc(Br)cc1	·	-0.9	6.9	0.5	80.0*
CCN(CC)c1ccc(NC(=O)Cn2cc3c(n2)CCC(C)C3)c(C)c1 (stereo unspecified)	2.2	-2.8	-0.8	-0.6	78.9*
O=C(O)c1ccc(-c2nc(-c3ccccc3)c(-c3cccs3)[nH]2)cc1	i	-2.3	-0.7	5.1	5.2
N#CC(=NNc1ccccc1)C(=N)N1CCCCC1	14.4	·	·	·	·
Cc1ccc2c(c1)N=C(c1ccc(F)cc1)CO2	6.7	-0.1	5.8	-2.5	78.5*
OCCN(Cc1ccccc1)CC(O)COc1ccc(-c2ccccc2)cc1 (stereo unspecified)	2.4	1.6	8.8	9.4	76.1*
COC(=O)c1ccc(C=NN2CCN(Cc3ccc(Cl)cc3)CC2)cc1	2.9	·	·	·	·
CCN1C/C(=C/c2cccc([N+](=O)[O-])c2)C(=O)/C(=C/c2cccc([N+](=O)[O-])c2)C1	2.2	·	·	-3.6	110.7*
O=c1c(C=NOCc2ccc(Cl)cc2Cl)c[nH]n1-c1cccc(Cl)n1	2.9	·	·	·	·
Cc1ccc(C2=NOC(=O)/C2=C\C=C\c2ccccc2)cc1	9.7	·	·	·	89.6*
Cc1nn(C(C)(C)C)c(OC(=O)c2ccco2)c1Sc1ccccc1	7.3	1.0	1.2	-1.1	74.8*
COc1ccc(OCC(=O)NN=C(C)c2cc3ccccc3o2)cc1	-11.4	·	·	·	·
COc1ccccc1OCCCCN1CCN(C(c2ccccc2)c2ccccc2)CC1	2.8	-0.2	-0.7	2.8	86.3*
COc1cccc(N=c2oc3c(C)ncc(CO)c3cc2C(=O)Nc2ccccc2OC)c1	5.8	·	·	·	10.4
Cc1ccc(OCCn2c(C)c(/C=N/n3cnnc3)c3ccccc32)cc1	·	5.2	-0.5	1.6	81.0*
CCCCCOCC1CC(CC(C)=NNC(N)=S)C(=O)O1 (stereo unspecified)	1.2	·	·	·	·
CCN(CC)C(=O)C1CCCN(Cc2ccc(F)c(F)c2)C1 (stereo unspecified)	2.4	-0.6	-1.1	-1.6	85.9*
Cc1cc(=O)n2c(C(=O)Nc3ccc(C(=O)OC(C)C)cc3)c(C(=O)Nc3ccccc3)sc2n1	-1.2	1.3	-0.4	2.3	96.0*
Cc1cccc(C)c1OC(=O)CSc1nnc(-c2ccccc2O)o1	-14.7	-0.6	-0.5	4.3	91.6*
O=C(CSc1nccc(=O)[nH]1)N1N=C2/C(=C/c3ccco3)CCCC2C1c1ccco1 (stereo unspecified)	-4.2	-0.2	0.4	17.2*	-11.7
O=C(O)COc1ccccc1C=NNC(=O)CSc1nc2ccccc2n1Cc1ccc(Cl)cc1	2.2	·	·	·	·
